What all share (assay type): functional
In assay [1] the test system is HL-60(TB). The assay can be described thus: Growth inhibition of human HL-60(TB) cells after 48 hrs by SRB assay. As to conditions: HL-60, 48 h. Put shortly:
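Five-dose NCI-60 assay at 10-fold dilutions, 10^-4 to 10^-8 M, 48 h continuous exposure; SRB protein staining. Absorbance at time zero, untreated control and each concentration gives percent growth. GI50 is the concentration giving 50% lower net protein increase than controls. Values beyond the range tested are reported as above or below the extreme concentration.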

Assay [2] deals with SK-MEL-5. Description: Anticancer activity against human SK-MEL-5 cells assessed as cell growth at 10 uM after 48 hrs by SRB assay. As to conditions: SK-MEL-5, 48 h, read-out: Activity. Put shortly:
(§1)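 US NCI one-dose screen across about 60 human tumour cell lines. A single concentration of 10^-5 M was applied with 48 h continuous exposure. The end point was sulforhodamine B protein staining, read spectrophotometrically. Results are given as percent growth of treated cells relative to untreated controls.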
In general terms: The SRB assay estimates cell density from bound dye.

A short description of assay [3]: Anticancer activity against human NCI60 cells assessed as cell growth at 10 uM after 48 hrs by SRB assay. The conditions noted are these: NCI60, 48 h, read-out: Activity. Put shortly:
as §1

The subject of assay [4] is SK-MEL-5. Description: Growth inhibition of human SK-MEL-5 cells after 48 hrs by SRB assay. As to conditions: SK-MEL-5, 48 h. Put shortly:
(§2)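 NCI five-dose screen across about 60 human tumour cell lines, at 10-fold dilutions from 10^-4 to 10^-8 M with 48 h continuous exposure, read by SRB. Percent growth used time-zero, untreated control and treated absorbances. GI50 was the concentration giving 50% lower net protein increase than controls. Values beyond the tested range were reported as more or less than the maximum or minimum concentration.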

A further assay concerns UACC-62. Description: Growth inhibition of human UACC62 cells after 48 hrs by SRB assay. As to conditions: UACC-62, 48 h. Put shortly: as §2
Another assay relates to SNB-75. The assay can be described thus: Growth inhibition of human SNB75 cells after 48 hrs by SRB assay. The conditions noted are these: SNB-75, 48 h. Put shortly: as §2
The next assay concerns SK-MEL-28. The assay can be described thus: Growth inhibition of human SK-MEL-28 cells after 48 hrs by SRB assay. As to conditions: SK-MEL-28, 48 h. Put shortly:
as §2

A short description of assay [5]: Growth inhibition of human […] cells after 48 hrs by SRB assay. Put shortly: as §2
In a further assay the test system is HT-29. Description: Growth inhibition of human HT-29 cells after 48 hrs by SRB assay. As to conditions: HT-29, 48 h. Put shortly:
as §2

The test system of a further assay is CCRF-CEM. Description: Anticancer activity against human CCRF-CEM cells assessed as cell growth at 10 uM after 48 hrs by SRB assay. As to conditions: read-out: Activity. Put shortly:
as §1

For assay [6], the system named is HL-60(TB). The assay can be described thus: Anticancer activity against human HL-60(TB) cells assessed as cell growth at 10 uM after 48 hrs by SRB assay. As to conditions: HL-60, 48 h, read-out: Activity. Put shortly:
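Single-dose NCI-60 screen: 10^-5 M added to culture, 48 h incubation; endpoint by sulforhodamine B protein staining read spectrophotometrically; reported as percent growth of treated cells versus untreated control cells.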

The subject of the next assay is SR. Description: Anticancer activity against human SR cells assessed as cell growth at 10 uM after 48 hrs by SRB assay. The conditions noted are these: read-out: Activity. Put shortly: as §1

Turning to `O=C1N=C(N2N=C(c3ccccc3)CC2c2ccccc2O)/C(=C/c2ccc(O)cc2)S1` (stereo not given), the GI50 (in general, the concentration giving 50% growth inhibition) is 1660 nM with HL-60(TB) [1]; 1700 nM in the assay with SK-MEL-5 [4]; 1700 nM with UACC-62; 1950 nM in the assay with SNB-75; 1780 nM in the assay with SK-MEL-28; 1860 nM in [5]. The GI50 in the assay with HT-29 is 1910 nM. Also, the TGI with HL-60(TB) [1] (read-out: pTGI (converted)) is 4900 nM; in the assay with SK-MEL-5 [4] (read-out: pTGI (converted)), 3310 nM; with UACC-62 (read-out: pTGI (converted)) it was 3310 nM; with SNB-75 (read-out: pTGI (converted)), 5250 nM; in [5] (read-out: pTGI (converted)) it was 4470 nM. The growth at 10 µM in the assay on SK-MEL-5 [2] was -96.3%; in assay [3] it was 1.13%.
Consider `O=C1N=C(N2N=C(c3ccccc3)CC2c2ccccc2O)S/C1=C\c1ccc(Cl)cc1` (stereo not given), for which the figures for the growth at 10 µM (in assay [3]; in the assay with CCRF-CEM) were 98.3% and -25%, respectively.
Take `O=C1N=C(N2N=C(c3ccccc3)CC2c2ccccc2O)S/C1=C\c1cccc(Br)c1` (stereo not given): the values for the growth at 10 µM (in the assay with HL-60(TB) [6]; in [3]) were -54% and 88.6%, respectively.
With `O=C1N=C(N2N=C(c3ccccc3)CC2c2ccccc2O)S/C1=C\c1ccccc1Cl` (stereo not given), the growth at 10 µM in the assay with SR turned out to be 45.6%; in assay [3], 102%.

The values above are taken from ChEMBL document CHEMBL1137728, “Synthesis of novel thiazolone-based compounds containing pyrazoline moiety and evaluation of their anticancer activity” (2009).
